Diaphorase act: diaphorase activation or chemical reduction counter-screen | Diaphorase/resazurin coupled assay, resorufin fluorescence, 16 min; stronger effect = higher value; 1 = vehicle wells, 0 = NADH-free wells | activation factor at 20 µM | 0.005% of 190,000 active | AID 1229;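 active means diaphorase activity raised at least twofold by the compound at 20 µM; inactive means activation factor below 2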
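Material: Clostridium kluyveri diaphorase, purified enzyme; Quantity: enzyme 0.07 U/mL final; Medium: HEPES pH 7.4 buffer with MgCl2 and Tween 20; Dosing: single compound dose of 20 µM, 1% DMSO final; Schedule: 16 min reaction at room temperature; Measured by: red resorufin fluorescence at 544/590 nm excitation/emission.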
Lmaj promast: Leishmania major promastigote growth inhibition | AID 1063 | 9% of 200,000 active | Leishmania major promastigotes, resazurin fluorescence viability | inhibition, % at 10 µM;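 further: promastigotes grown with compound for 44 hours at 28 °C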
Diaphorase inh: inhibits diaphorase or chemically oxidizes, flagging diaphorase assay artifacts; inhibition, % at 20 µM; AID 1217; diaphorase resazurin-to-resorufin fluorescence, NADH, 16 min; bacterial (C. kluyveri) enzyme, not human; 0.69% of 190,000 active;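 active means primary screen inhibition at 20 µM above a set limit, cut at about 50% in these data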
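Test system: Clostridium kluyveri diaphorase enzyme / Quantity: diaphorase at 0.14 U/mL in enzyme working solution / Incubation: 16-min room-temperature incubation before reading / Benchmarks: NADH-free wells as positive control, DMSO-only neutral wells / Signal: resorufin fluorescence 544/590 nm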
Redox H2O2 prof: compounds producing H2O2 with reducing agent – biochemical, NIH compound library profiling, artefact control for MLSCN library redox annotation, primary screen; DTT-dependent redox cycling H2O2, phenol red/HRP absorbance; 100% = 100 µM peroxide control, 0% = buffer; activation, % at 10 µM; 0.03% of 200,000 active; AID 878;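 active means activation of at least 50% relative to the plate's high and low controls in the primary single-dose screen; inactive means activation below 50%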;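 further: compound incubated with DTT at 0.8 mM final as the reducing agent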
G6PDH CS: counter-screen for G6PDH assay hits: L. mesenteroides G6PDH inhibition; inhibition, % at 5 µM; Purified L. mesenteroides G6PDH, diaphorase/resazurin coupled fluorescence, 45 min; 0.12% of 200,000 active; AID 1020
PfG6PD inh: PfG6PD (Plasmodium falciparum) enzyme inhibition; AID 504690; inhibition, % at 20 µM; PfGluPho enzyme, NADPH resazurin-diaphorase fluorescence; 0.78% of 350,000 active;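 active means inhibition reaching at least a set limit at 20 µM in the primary screen, cut at about 59% in these data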
Large screens that a line does not name were inactive. This excerpt belongs to a sample that is enriched for hits. Unless noted, no stated cut-off is given here; in the data, active means inhibition above about 50%; inactive means the rest.

Cc1ccccc1NS(=O)(=O)c1cc(S(C)(=O)=O)ccc1C	Lmaj promast 54
Cc1ccc(C(=O)C(C)N2C(=O)NC(C)(c3ccccc3)C2=O)cc1 (stereo not given)	none
COc1ccc(C(=O)Nc2cccc(N(C)S(C)(=O)=O)c2)cc1OC	none
O=C(Nc1cc(S(=O)(=O)N2CCCCC2)ccc1N1CCCCC1)C1CC1	none (no result: Diaphorase act, Lmaj promast, Diaphorase inh, Redox H2O2 prof, G6PDH CS)
CCCOc1ccc(-c2c(C(=O)N/N=C/c3cccs3)nnn2-c2nonc2N)cc1	none (no result: Diaphorase act, Lmaj promast, Diaphorase inh, Redox H2O2 prof, G6PDH CS)
CS(=O)(=O)c1ccc2nc(NC(=O)C3CCCO3)sc2c1 (stereo not given)	none (no result: Diaphorase act, Diaphorase inh)
CC(C)N(Cc1ccccc1)C(=O)COC(=O)c1cc(S(=O)(=O)N(C)C)ccc1N1CCCC1	none (no result: Diaphorase act, Lmaj promast, Diaphorase inh, Redox H2O2 prof, G6PDH CS)
CCOc1cc(C2C(C#N)=C(N)OC(C)=C2C(C)=O)cc(Br)c1O (stereo not given)	none
CCn1c(C)nc2cc(C(=O)N/N=C/c3cccc(OC)c3O)ccc21	Lmaj promast 93.9
COc1ccc(CCNC(=O)c2cc(-c3cc(C)ccc3O)n[nH]2)cc1OC	Lmaj promast 89
C(=C\CSc1nnnn1-c1ccccc1)/CSc1nnnn1-c1ccccc1	none
C/C(=N\NC(=O)c1cccc(Br)c1)c1cccc(NC(=O)c2ccc(C)o2)c1	Lmaj promast 56.1
Cc1cc(C)cc(N(CC(=O)NCc2ccco2)C(=O)CCC(=O)Nc2nccs2)c1	Lmaj promast 77.7 (no result: Diaphorase act, Diaphorase inh)
CCOC(=O)C1(CCOc2ccccc2)CCN(Cc2ccc3nonc3c2)CC1	Lmaj promast 92.2
O=C(Nc1ncc(Cc2cccc(Cl)c2)s1)c1cccs1	Lmaj promast 84.1
Cc1cc(OCC(=O)NNC(=O)CCc2ccccc2)ccc1Br	none (no result: Diaphorase act, Lmaj promast, Diaphorase inh, Redox H2O2 prof, G6PDH CS)
O=S(=O)(Cc1noc(-c2ccc(Cl)cc2)n1)Cc1ccco1	none (no result: Diaphorase act, Lmaj promast, Diaphorase inh, Redox H2O2 prof, G6PDH CS)
O=C1NC(=Nc2ccccc2)c2ccc([N+](=O)[O-])cc21	Lmaj promast 67
COc1ccc(OC)c(NC(=O)c2cccc(Cn3cc(Br)c([N+](=O)[O-])n3)c2)c1	Lmaj promast 100.3
COC(=O)c1ccccc1NC(=O)CN1CCN(C23CC4CC(CC(C4)C2)C3)CC1	Lmaj promast 86
CC(C)OCCCNc1ncnc2c1[nH]c1ccccc12	Lmaj promast 70.2
O=C(OCc1nc2ccc(Cl)cc2n1CCO)c1ccc(O)cc1	Lmaj promast 53.8
O=C(Nc1ccc(Cl)c(Cl)c1)N1CCC(N2CCCCC2)CC1	Lmaj promast 91.0
O=C(NCc1cccs1)c1cccnc1Cl	none
CCOC(=O)CSc1ncc(-c2ccc([N+](=O)[O-])cc2)[nH]1	none
Cc1csc(=Nc2cccnc2)n1CC1CCCCC1	none
CCOc1ccc2c(c1)c(N=Nc1cccc(C(=O)O)c1)c(O)n2C	none
Clc1ccc(SCCCCN2CCNCC2)cc1	Lmaj promast 100
COc1ccc(Cl)cc1C(=O)Nn1c(C)nc2ccccc2c1=O	none
CN(C)C(C)(C)C#CCC(c1ccccc1)c1ccccc1	Lmaj promast 100
C#CC(c1ccccc1)(c1ccccc1)n1ccnc1	none (no result: Diaphorase act, Lmaj promast, Diaphorase inh, Redox H2O2 prof, G6PDH CS)
Fc1ccccc1OCCCCCN1CCCC1	Lmaj promast 72
CCOc1cc(/C=C\[N+](=O)[O-])ccc1OCC(=O)Nc1ccccc1C	Lmaj promast 71.2
C[C@@H]1CN([C@H](C)CO)S(=O)(=O)c2ccc(C#Cc3ccccc3)cc2O[C@H]1CN(C)C(=O)Nc1ccc2c(c1)OCO2	none (no result: Diaphorase act, Lmaj promast, Diaphorase inh, Redox H2O2 prof, G6PDH CS)
C=CCNCCOCCOc1ccc(C)cc1Br	Lmaj promast 99
Cc1cc(C)cc(N=c2c([N+](=O)[O-])nn(-c3ccc(Cl)cc3)n2O)c1	Lmaj promast 95
CC1(C)N=C(N)N=C(N)N1CCCCc1ccccc1	none (no result: Diaphorase act, Lmaj promast, Diaphorase inh, Redox H2O2 prof, G6PDH CS)
Cc1ccccc1Cn1c(O)c(N=NC(=S)Nc2ccccc2F)c2ccccc21	Lmaj promast 76
O=C(CN1CCOc2ccccc21)NC1CCN(Cc2ccccc2)CC1	Lmaj promast 78
O=C(N/N=C/c1ccc(Br)cc1)c1ccccc1-n1cccc1	Lmaj promast 65
Cc1noc(C)c1CN1C(=O)NC2(CCCCCCC2)C1=O	Lmaj promast 100
c1coc(CNc2c3c(nc4ccccc24)CCC3)c1	Lmaj promast 88
CN1CCN(CC(O)COc2ccc(C(=O)O)cc2)CC1 (stereo not given)	none (no result: Diaphorase act, Lmaj promast, Diaphorase inh, Redox H2O2 prof, G6PDH CS)
CC(C)[C@H](Nc1ccc(S(=O)(=O)N2CCOCC2)cc1[N+](=O)[O-])C(=O)OCC(N)=O	Lmaj promast 51
Cn1c(CCC(=O)Nc2cc(S(C)(=O)=O)ccc2Cl)nc2cc(S(=O)(=O)N3CCOCC3)ccc21	none (no result: Diaphorase act, Lmaj promast, Diaphorase inh, Redox H2O2 prof, G6PDH CS)
CCOc1ccc2c(c1)OC1(CCC(C)C1)CC2=O (stereo not given)	none (no result: Diaphorase act, Lmaj promast, Diaphorase inh, Redox H2O2 prof, G6PDH CS)
O=C(Nc1ccccn1)C(=O)N1CCCCC1	none
COc1ccc(C(=O)N(C)Cc2ccccc2)cc1Br	none (no result: PfG6PD inh)
Cc1cccc(NC(=O)CSc2nsc(SCC(=O)Nc3cccc(C)c3)c2C#N)c1	Lmaj promast 69
O=C(N/C(=C\c1cccs1)C(=O)N1CCOCC1)c1cccs1	none
Cc1ccc(C(=O)Nc2ccccc2-c2ccccc2)cc1S(=O)(=O)Nc1cccc(C)c1C	Lmaj promast 63
COC(=O)c1ccc2nc(Nc3nc4ccc(F)cc4s3)sc2c1	none
N#Cc1ccc(Oc2ncccn2)cc1	none (no result: Diaphorase act, Lmaj promast, Diaphorase inh, Redox H2O2 prof, G6PDH CS)
O=c1[nH][nH]c(-c2ccccc2O)c1C(C[N+](=O)[O-])c1ccc(Br)cc1 (stereo not given)	Lmaj promast 100
CCOc1ccc(NS(=O)(=O)c2ccc(NC(=S)NC(=O)CC(C)C)cc2)cc1	Lmaj promast 98
CC(C)C(NC(=O)c1ccccc1)C(=O)OCC(=O)N1CCCC1 (stereo not given)	none (no result: Diaphorase act, Lmaj promast, Diaphorase inh, Redox H2O2 prof, G6PDH CS)
CC(C)(C)c1ccc(C2(C)NC(=O)N(CC(=O)Nc3ccc4c(c3)OCO4)C2=O)cc1 (stereo not given)	Lmaj promast 76.8
CC1=CC(C)(C)N(S(=O)(=O)c2ccc(C)cc2)c2ccc(C)cc21	Lmaj promast 99.6

Assay outcomes deposited in PubChem by several laboratories.
